Results reported in ChEMBL document CHEMBL3580615, “Isolation and Characterization of Dammarane-Type Saponins from Gynostemma pentaphyllum and Their Inhibitory Effects on IL-6-Induced STAT3 Activation” (J Nat Prod, 2015).

Assay: Cytotoxicity against human Hep3B cells after 48 hrs by MTT assay
Type: cell-based
Conditions: hep 3b2, 48 h
Outline: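 Hep3B cells plated and grown 24 h in 96-well plates, then switched to serum-free medium. Samples added at indicated concentrations for 48 h. Viability read by MTT assay.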

Row | Structure (SMILES) | Activity
1 | CC(C)/C=C/C[C@](C)(O[C@@H]1O[C@H](CO[C@@H]2O[C@@H](C)[C@H](O)[C@@H](O)[C@H]2O)[C@@H](O)[C@H](O)[C@H]1O)[C@H]1CC[C@]2(C)[C@@H]1[C@H](O)C[C@@H]1[C@@]3(C)C[C@@H](O)[C@H](O[C@@H]4O[C@H](CO)[C@@H](O)[C@H](O)[C@H]4O[C@@H]4O[C@H](CO)[C@@H](O)[C@H](O)[C@H]4O)C(C)(C)[C@@H]3CC[C@]12C | Non-toxic
2 | C[C@@H]1O[C@@H](OC[C@H]2O[C@@H](O[C@@](C)(C/C=C/C(C)(C)O)[C@H]3CC[C@]4(C)[C@@H]3[C@H](O)C[C@@H]3[C@@]5(C)C[C@@H](O)[C@H](O[C@@H]6O[C@H](CO)[C@@H](O)[C@H](O)[C@H]6O)C(C)(C)[C@@H]5CC[C@]34C)[C@H](O)[C@@H](O)[C@@H]2O)[C@H](O)[C@H](O)[C@H]1O | Non-toxic
3 | CC(C)(/C=C/C[C@](C)(O[C@@H]1O[C@H](CO)[C@@H](O)[C@H](O)[C@H]1O)[C@H]1CC[C@]2(C)[C@@H]1[C@H](O)C[C@@H]1[C@@]3(C)C[C@@H](O)[C@H](O[C@@H]4O[C@H](CO)[C@@H](O)[C@H](O)[C@H]4O[C@@H]4O[C@H](CO)[C@@H](O)[C@H](O)[C@H]4O)C(C)(C)[C@@H]3CC[C@]12C)OO | Non-toxic
4 | C[C@@H]1O[C@@H](OC[C@H]2O[C@@H](O[C@@](C)(C/C=C/C(C)(C)OO)[C@H]3CC[C@]4(C)[C@@H]3[C@H](O)C[C@@H]3[C@@]5(C)C[C@@H](O)[C@H](O[C@@H]6O[C@H](CO)[C@@H](O)[C@H](O)[C@H]6O[C@@H]6O[C@H](CO)[C@@H](O)[C@H](O)[C@H]6O)C(C)(C)[C@@H]5CC[C@]34C)[C@H](O)[C@@H](O)[C@@H]2O)[C@H](O)[C@H](O)[C@H]1O | Non-toxic
5 | CC(C)(/C=C/C[C@](C)(O[C@@H]1O[C@H](CO[C@@H]2O[C@H](CO)[C@@H](O)[C@H](O)[C@H]2O)[C@@H](O)[C@H](O)[C@H]1O)[C@H]1CC[C@]2(C)[C@@H]1[C@H](O)C[C@@H]1[C@@]3(C)C[C@@H](O)[C@H](O)C(C)(C)[C@@H]3CC[C@]12C)OO | Non-toxic
6 | C=C(C)C(=O)CC[C@](C)(O[C@@H]1O[C@H](CO[C@@H]2O[C@@H](C)[C@H](O)[C@@H](O)[C@H]2O)[C@@H](O)[C@H](O)[C@H]1O)[C@H]1CC[C@]2(C)[C@@H]1[C@H](O)C[C@@H]1[C@@]3(C)C[C@@H](O)[C@H](O[C@@H]4O[C@H](CO)[C@@H](O)[C@H](O)[C@H]4O[C@@H]4O[C@H](CO)[C@@H](O)[C@H](O)[C@H]4O)C(C)(C)[C@@H]3CC[C@]12C | Non-toxic
7 | C=C(C)C(=O)CC[C@](C)(O[C@@H]1O[C@H](CO[C@@H]2O[C@H](CO)[C@@H](O)[C@H](O)[C@H]2O)[C@@H](O)[C@H](O)[C@H]1O)[C@H]1CC[C@]2(C)[C@@H]1[C@H](O)C[C@@H]1[C@@]3(C)C[C@@H](O)[C@H](O)C(C)(C)[C@@H]3CC[C@]12C | Non-toxic
8 | CC(C)/C=C/C[C@](C)(O[C@@H]1O[C@H](CO[C@@H]2O[C@@H](C)[C@H](O)[C@@H](O)[C@H]2O)[C@@H](O)[C@H](O)[C@H]1O)[C@H]1CC[C@]2(C)[C@@H]1[C@H](O)C[C@@H]1[C@@]3(C)C[C@@H](O)[C@H](O[C@@H]4O[C@H](CO)[C@@H](O)[C@H](O)[C@H]4O)C(C)(C)[C@@H]3CC[C@]12C | Non-toxic
9 | C=C(C)C(=O)CC[C@](C)(O[C@@H]1O[C@H](CO[C@@H]2O[C@@H](C)[C@H](O)[C@@H](O)[C@H]2O)[C@@H](O)[C@H](O)[C@H]1O)[C@H]1CC[C@]2(C)[C@@H]1[C@H](O)C[C@@H]1[C@@]3(C)C[C@@H](O)[C@H](O)C(C)(C)[C@@H]3CC[C@]12C | Non-toxic
10 | CC(C)/C=C/C[C@](C)(O[C@@H]1O[C@H](CO[C@@H]2O[C@@H](C)[C@H](O)[C@@H](O)[C@H]2O)[C@@H](O)[C@H](O)[C@H]1O)[C@H]1CC[C@]2(C)[C@@H]1[C@H](O)C[C@@H]1[C@@]3(C)CC[C@H](O[C@@H]4O[C@H](CO)[C@@H](O)[C@H](O)[C@H]4O[C@@H]4O[C@H](CO)[C@@H](O)[C@H](O)[C@H]4O)C(C)(C)[C@@H]3CC[C@]12C | Non-toxic
11 | CC(C)/C=C/C[C@](C)(O[C@@H]1O[C@H](CO[C@@H]2O[C@@H](C)[C@H](O)[C@@H](O)[C@H]2O)[C@@H](O)[C@H](O)[C@H]1O)[C@H]1CC[C@]2(C)[C@@H]1[C@H](O)C[C@@H]1[C@@]3(C)C[C@@H](O)[C@H](O)C(C)(C)[C@@H]3CC[C@]12C | Non-toxic
